For data set [1], the species on record is Sus scrofa. In words: Inhibition of unstable spontaneous bladder contractions in Landrace/Yorkshire pig bladder instability model. It is filed as functional, organism-based.
Data set [2] deals with Sus scrofa. Description: Reduction of blood pressure in pig at 1 mg/kg, iv. In kind it is functional. More on the design: scale not given: the % may be the effect or the level left. The gist of the method: (§1)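 Conscious obstructed, telemetered pigs held in restraint cage with 20 gauge venous catheters in both ears for dosing and blood sampling; mean arterial pressure recorded, averaged over post-dose period as percent change from baseline.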

Data set [3] has as its system Sus scrofa. Description: Reduction of unstable spontaneous bladder contractions in Landrace/Yorkshire pig bladder instability model at 0.3 mg/kg, iv. In kind it is functional. Also on record: scale not given: the % may be the effect or the level left.
For data set [4], the system named is Sus scrofa. In words: Reduction of blood pressure in pig at 0.3 mg/kg, iv. It is filed as functional. More on the design: scale not given: the % may be the effect or the level left. The gist of the method: as §1
For data set [5], the system named is Sus scrofa. In words: Reduction of unstable spontaneous bladder contractions in Landrace/Yorkshire pig bladder instability model at 1 mg/kg, iv. In kind it is functional. More on the design: scale not given: the % may be the effect or the level left.
A further data set relates to Portal vein. Description: Effect on rat portal vein. In kind it is functional, tissue-based.
A short description of data set [6]: Activity at Kir6.2 channel in Landrace pig bladder detrusor assessed as relaxation of electrically stimulated contraction. Also on record: species or system Sus scrofa.
A short description of data set [7]: Half life in dog at 100 nmol/kg, po. It is filed as ADME, organism-based, Canis lupus familiaris. Particulars: in vivo.
Data set [8] can be described thus: Half life in dog at 100 nmol/kg, iv. It is filed as ADME, organism-based, Canis lupus familiaris. The note with it: in vivo.
Data set [9] is described as follows: Oral bioavailability in dog at 100 nmol/kg, po. In kind it is ADME, organism-based, Canis lupus familiaris. Particulars: in vivo.
A short description of data set [10]: Plasma clearance in dog at 100 nmol/kg, iv. It is filed as ADME, organism-based, Canis lupus familiaris.
The nature of data set [11]: Tmax in dog at 100 nmol/kg, po. It is filed as ADME, organism-based, Canis lupus familiaris. Particulars: in vivo.
The nature of data set [12]: Half life in dog at 10 nmol/kg, iv. The note with it: in vivo. It is filed as ADME, organism-based, Canis lupus familiaris.
Data set [13] can be described thus: Oral bioavailability in dog at 10 nmol/kg, po. In kind it is ADME, organism-based, Canis lupus familiaris. Particulars: in vivo.
Data set [14] is described as follows: Tmax in dog at 10 nmol/kg, po. The note with it: in vivo. In kind it is ADME, organism-based, Canis lupus familiaris.
Data set [15] in a line: Plasma clearance in dog at 10 nmol/kg, iv. It is filed as ADME, organism-based, Canis lupus familiaris.
A short description of data set [16]: Half life in dog at 10 nmol/kg, po. Particulars: in vivo. In kind it is ADME, organism-based, Canis lupus familiaris.

Results on 23 compounds are retold here after ChEMBL document CHEMBL1138291, “Structure-activity studies of novel cyanoguanidine ATP-sensitive potassium channel openers for the treatment of overactive bladder” (J Med Chem, 2007).

For orientation: EC50 means the concentration giving half of the maximal effect. With `CC(Cl)(Cl)C(NC(=O)c1ccc(Cl)cc1)N/C(=N/C#N)Nc1ccc(Cl)nc1` (stereo unspecified), the Activity result in the data set listed under Sus scrofa [1] is “Dose-dependent effect”; with Sus scrofa [2], 36%; with Sus scrofa [3], 19.7%; in the data set on Sus scrofa [4], 1.4%; in the data set on Sus scrofa [5], 90.7%. Further, the EC50 with Portal vein was 813 nM.

Regarding `CC(Cl)(Cl)C(NC(=O)c1ccc(F)cc1)N/C(=N/C#N)Nc1ccc(C(F)(F)F)nc1` (stereo unspecified), the “Log EC50” value in [6] is -6.02.

In the case of `CC(Cl)(Cl)C(NC(=O)c1cc(Cl)cc(Cl)c1)N/C(=N/C#N)Nc1ccc(Cl)nc1` (stereo unspecified), the “Log EC50” value in data set [6] is given as -5.44.

In the case of `CC(Cl)(Cl)C(NC(=O)c1cccc(Cl)c1)N/C(=N/C#N)Nc1ccc(Cl)nc1` (stereo unspecified), the “Log EC50” value in data set [6] was -5.35.

As for `COc1ncccc1N/C(=N\C#N)NC(NC(=O)c1ccc(Cl)cc1)C(C)(Cl)Cl` (stereo unspecified), the “Log EC50” value in data set [6] is listed as -6.6.

With `CC(Cl)(Cl)C(NC(=O)c1cc(Cl)cc(Cl)c1)N/C(=N/C#N)Nc1ccc(C(F)(F)F)nc1` (stereo unspecified), in data set [6], the “Log EC50” value was -5.7.

On to `Cc1cccc(C(=O)NC(N/C(=N/C#N)Nc2ccc(Cl)nc2)C(C)(Cl)Cl)c1` (stereo unspecified), for which, in data set [6], the “Log EC50” value was -5.42.

For the compound `CC(Cl)(Cl)C(NC(=O)c1ccc(Cl)cc1)N/C(=N/C#N)Nc1cccnc1Cl` (stereo unspecified), in data set [6], the “Log EC50” value was -6.16.

As a reminder, the half-life is the time in which the quantity being followed falls by half. What is called bioavailability is dose-corrected exposure relative to a reference, in per cent. As usually defined, the clearance is the rate of elimination divided by the concentration. A word on the Tmax: it is the time at which the peak concentration occurs. With `CC(Cl)(Cl)C(NC(=O)c1ccc(Cl)cc1)NC(=NC#N)Nc1ccc(Cl)nc1` (stereo unspecified), the half-life was 15 h in data set [7] and 9.9 h in data set [8]. This compound came in with a bioavailability in [9] of 100%. In data set [10], this compound had a clearance of 2.17 mL/min/kg. For the same compound, the Tmax in data set [11] came out at 0.4 h.

For `CC(Cl)(Cl)C(NC(=O)c1cc(F)cc(F)c1)N/C(=N/C#N)Nc1ccc(C(F)(F)F)nc1` (stereo unspecified), the half-life in data set [7] is 6.9 h; in [8] it was 5.5 h. Also, in data set [9], the bioavailability came to 100%. Moreover, the clearance in data set [10] is 1 mL/min/kg. Also, in [6], the “Log EC50” value is -5.54. The time to peak (Tmax) in data set [11] came out at 0.7 h.

Regarding `CC(Cl)(Cl)C(NC(=O)c1ccc(Cl)cc1)N/C(=N/C#N)Nc1ccc(F)nc1` (stereo unspecified), the “Log EC50” value in [6] is listed as -5.87.

For `CC(Cl)(Cl)C(NC(=O)c1ccc(C(F)(F)F)cc1)N/C(=N/C#N)Nc1ccc(C(F)(F)F)nc1` (stereo unspecified), in data set [6], the “Log EC50” value was -5.65.

With `CC(Cl)(Cl)C(NC(=O)c1cccc(Cl)c1)N/C(=N/C#N)Nc1ccc(C(F)(F)F)nc1` (stereo unspecified), the “Log EC50” value in data set [6] is given as -5.28.

Turning to `Cc1cccc(C(=O)NC(N/C(=N/C#N)Nc2ccc(C(F)(F)F)nc2)C(C)(Cl)Cl)c1` (stereo unspecified), in [6], the “Log EC50” value is -5.94.

Take `CC(Cl)(Cl)[C@@H](NC(=O)c1ccc(Cl)cc1)N/C(=N/C#N)Nc1cccnc1`: the “Log EC50” value in data set [6] was -5.26.

For `CC(Cl)(Cl)C(NC(=O)c1ccc(Cl)cc1)N/C(=N/C#N)Nc1cncc(Br)c1` (stereo unspecified), the “Log EC50” value in [6] was -6.23.

Consider `Cc1ccc(C(=O)NC(N/C(=N/C#N)Nc2ccc(C(F)(F)F)nc2)C(C)(Cl)Cl)cc1` (stereo unspecified), for which, in data set [6], the “Log EC50” value was -5.15.

Take `CC(Cl)(Cl)C(NC(=O)c1cccc(F)c1)N/C(=N/C#N)Nc1ccc(C(F)(F)F)nc1` (stereo unspecified): in data set [6], the “Log EC50” value was -5.71.

For `CC(Cl)(Cl)C(NC(=O)c1ccc(Cl)cc1)N/C(=N/C#N)Nc1ccccc1F` (stereo unspecified), the “Log EC50” value in data set [6] is reported as -5.98.

Turning to `CC(Cl)(Cl)C(NC(=O)c1cccc(F)c1)N/C(=N/C#N)Nc1ccc(Cl)nc1` (stereo unspecified), in data set [6], the “Log EC50” value is listed as -5.68.

On to `CC(Cl)(Cl)C(NC(=O)c1ccc(Cl)cc1)N/C(=N/C#N)Nc1ccc(C(F)(F)F)nc1` (stereo unspecified), for which the “Log EC50” value in data set [6] is on record as -5.78.

For the compound `CC(O)(C(=O)Nc1ccc(C(=O)c2ccccc2)cc1)C(F)(F)F` (single isomer, unassigned) [ZD-6169], the results for the half-life in data set [12] and in [16] were 1.9 h and 1.6 h, respectively. The compound further gave a bioavailability in data set [13] of 43%. Moreover, the Tmax in data set [14] worked out at 0.4 h. This compound had a clearance in data set [15] of 11.2 mL/min/kg.

As for `CC(Cl)(Cl)C(NC(=O)c1cccs1)N/C(=N/C#N)Nc1ccc(C(F)(F)F)nc1` (stereo unspecified), in [6], the “Log EC50” value is -5.44.
